STAT3 activator – IL-6 driven STAT3 reporter potentiators, primary screen, U3A cells, luciferase, luminescence, MLSCN library. 190,000 tested, 0.91% active. activation (% of control), % at 5.6 µM. IL-6 STAT3-luciferase reporter; 100% = signal with IL-6 EC80 alone. AID 871, 2007;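 active = activation above the screen-wide mean of compound activation plus 3 SD, cut at about 130% in these data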;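 note: 0% = background luminescence of wells with medium and substrate only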
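System – human U3A cells carrying STAT3-luciferase construct · Probe or stimulus – Interleukin-6, 33 ng/mL · Schedule – compound 1 h, then IL-6 6 h at 37 °C · Signal – luminescence from STAT3-driven luciferase reporter · Evaluation – percent of IL-6-only median luminescence · Benchmarks – IL-6-only high control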
STAT1 inh – STAT1 signaling inhibitors, primary screen, cell-based, HTS, luciferase reporter | AID 920, 2007 | 200,000 tested, 0.35% active | inhibition, % at 5.5 µM | NIH 3T3 STAT1-luciferase reporter, IFN-gamma, luminescence;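 active = inhibition above a set limit, the mean inhibition across all tested compounds plus 3 SD, cut at about 34% in these data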;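 note: 0% = IFN-gamma with DMSO and 100% = IFN-gamma with 300 µM nifuroxazide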
STAT3 inh-1 – IL-6 driven STAT3 reporter inhibitors, primary screen, U3A cells, luciferase, luminescence, MLSCN library. IL-6 STAT3-luciferase reporter; host cell line lacks STAT1. inhibition, % at 5.5 µM. 190,000 tested, 0.89% active. AID 862, 2007;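 active = inhibition above the mean inhibition across all screened compounds plus 3 SD, cut at about 44% in these data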;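 note: 0% = DMSO only wells and 100% = 100 µM nifuroxazide control wells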
APP 5'UTR act – activators of APP 5'UTR luciferase reporter, primary screen, SH-SY5Y cells; activation, % at 2 µM; AID 1276, 2008; 190,000 tested, 1% active; SH-SY5Y APP 5'UTR luciferase reporter, luminescence; zero percent = DMSO vehicle wells;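 active = activation above a set limit, based on mean plus 3 SD of controls, cut at about 140% in these data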
NF-kB expr up – activators of NF-kB expression in neurons, primary screen, cell-based, HTS; human neuronal cells, NF-kB reporter expression; stronger effect = higher value; 190,000 tested, 1.6% active; fold change at 12.5 µM; in the data active = fold change above about 3.3
STAT1 activator – STAT1 signaling activators, primary screen, cell-based, HTS, luciferase reporter. NIH 3T3 STAT1-luciferase reporter, IFN-gamma, luminescence; 100% = IFN-gamma alone, no compound. activation (% of control), % at 5.5 µM. 200,000 tested, 2.6% active. AID 932, 2007;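 active = activation above the screen-wide mean activation plus 3 SD, cut at about 130% in these data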;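 note: raw ratio to IFN-gamma control signal so 100% means no change and 0% no light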
STAT3 inh-2 – STAT3 reporter inhibitors, retest of hits, confirmation, U3A cells, luciferase, luminescence; inhibition, % at 5.7 µM; 1,200 tested, 45% active; shares compounds with STAT3 inh-1; IL-6 STAT3 luciferase reporter; cell line lacks STAT1;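 active = inhibition above the hit cutoff computed for the primary STAT3 screen, cut at about 44% in these data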;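 note: 0% = IL-6 plus DMSO and 100% = IL-6 plus nifuroxazide control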
NFkB inh STAT3ct – NF-kB reporter inhibitors in human cells, confirmation, counter-screen for STAT3 inhibitor project, cell-based, HEK293T, luciferase, TNF-alpha stimulus | shares compounds with STAT3 inh-1 | TNF-alpha induced | inhibition, % at 5.7 µM | 1,200 tested, 36% active | AID 1308, 2008;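 active = inhibition above the mean of solvent-only control wells plus 3 SD, cutoff set per campaign, cut at about 13% in these data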;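 note: 0% = TNF-alpha with DMSO and 100% = TNF-alpha with MG high control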
STAT1 inh STAT3c – STAT1 reporter inhibitors, IFN-gamma induced, confirmation, counter-screen for STAT3 inhibitor project, cell-based, NIH 3T3, luciferase luminescence; shares compounds with STAT3 inh-1; NIH 3T3 STAT1-luciferase reporter; inhibition, % at 5.7 µM; 1,200 tested, 27% active; AID 1317, 2008;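 active = inhibition above the mean plus 3 SD of solvent-only control wells, limit set per screening run, cut at about 16% in these data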;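 note: 0% = DMSO with IFN-gamma and 100% = nifuroxazide control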
STAT1 activ conf – STAT1 signaling activators, confirmation, cell-based, HTS, luciferase reporter; NIH 3T3 STAT1-luciferase reporter, IFN-gamma potentiation, luminescence; 100% = IFN-gamma EC80 alone, no compound; shares compounds with STAT1 activator; 1,200 tested, 97% active; activation (% of control), % at 5.7 µM;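 active = activation above a set limit carried over from the earlier primary STAT1 screen, cut at about 140% in these data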;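 note: simple ratio to median IFN-gamma plus DMSO wells so 0% means no light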
NFkB act STAT1ct – NF-kB reporter activators, TNF-alpha stimulated, counter-screen for STAT1 activator project, cell-based, HEK293T, luciferase luminescence | activation (% of control), % at 5.7 µM | AID 1306, 2008 | 100% = TNF-alpha with vehicle only | shares compounds with STAT1 activator | 1,200 tested, 43% active;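 active = activation above the mean of solvent-only control wells plus 3 SD, set per campaign, cut at about 130% in these data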;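 note: TNF-alpha given at a submaximal dose yielding about 80% of full reporter signal; values are well signal over median control so 100% means no change and 0% no light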
STAT3 act 2 – STAT3 reporter activation by STAT1 hits, confirmation, counter-screen for STAT1 activator project, U3A cells, luciferase, luminescence; 1,200 tested, 46% active; activation (% of control), % at 5.7 µM; AID 1316, 2008; IL-6; cells lack STAT1; 100 = IL-6 alone, no compound effect; shares compounds with STAT1 activator;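 active = activation above the solvent-only control well mean plus 3 SD, set per plate batch, cut at about 110% in these data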;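 note: 0% = no luminescence and 100% = median IL-6 plus DMSO wells; higher means more STAT3 reporter activation so hits are non-selective activators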
* hit, by the source's call; nt = not tested or not shown. This is a sample that favours compounds with a hit; in the whole collection about 5.1% have one here.

SMILES	STAT3 activator	STAT1 inh	STAT3 inh-1	APP 5'UTR act	NF-kB expr up	STAT1 activator	STAT3 inh-2	NFkB inh STAT3ct	STAT1 inh STAT3c	others
O=C(N/N=C/c1ccccn1)c1ccco1	105	-7	2	-1	2.5	106	nt	nt	nt
O=C(CC(=O)c1cccc([N+](=O)[O-])c1)Nc1ccccc1Cl	90	4	14	-8	1.3	95	nt	nt	nt
O=C(CSCCO)Nc1ccc(C23CC4CC(CC(C4)C2)C3)cc1	66	-18	44*	-9	0.9	124	33	22*	-29
c1ccc(-c2noc(-c3ccc4ccccc4c3)n2)cc1	54	-56	57*	150*	3	151*	0	11	-89	STAT1 activ conf=184*;NFkB act STAT1ct=76;STAT3 act 2=91
COc1cccc(-c2cc(C(=O)Nc3cccc(O)c3)no2)c1	29	0	89*	106	6.7*	100	50*	9	-53
Cc1occc1C(=O)N1CCN(c2ccc(Cl)c(Cl)c2)CC1	83	10	25	9	0.82	90	nt	nt	nt
COc1ccc(-c2cc(-c3ccc(OC)cc3)nc(-c3ccc4c(c3)NC(=O)CO4)c2)cc1	100	8	1	-8	1.1	93	nt	nt	nt
N#C/C(=C\c1cccnc1)C(=O)Nc1cccc2ccccc12	112	4	-12	13	0.94	97	nt	nt	nt
COc1ccc(C(=O)Nc2cccc(N(C)S(C)(=O)=O)c2)cc1OC	108	-18	-7	27	1.7	115	nt	nt	nt
Nc1n[nH]c2c1C1(CCCC1)Cc1ccccc1-2	98	5	4	2	1.1	96	nt	nt	nt
Cc1oc(C2CC2)cc1C(=O)O	104	3	-5	-6	1.1	97	nt	nt	nt
COC(=O)c1ccccc1NC(=O)CNc1cc(OC)c(OC)cc1C	58	24	51*	-1	0.96	78	65*	18*	26*
COc1ccc(-c2cc(C)nc3c(-c4ccccc4)cnn23)cc1	59	-72	51*	168*	nt	167*	-18	-38	-183	STAT1 activ conf=266*;NFkB act STAT1ct=125;STAT3 act 2=110
COc1ccc2nc(NC(=S)N(C)C)sc2c1	65	-77	44*	48	11*	171*	21	-48	-165	STAT1 activ conf=257*;NFkB act STAT1ct=127;STAT3 act 2=86
Cc1ccc2nc(-c3ccc(NC(=O)COC(=O)c4ccc([N+](=O)[O-])o4)cc3)sc2c1	55	-62	55*	106	6*	155*	35	-9	-67	STAT1 activ conf=170*;NFkB act STAT1ct=99;STAT3 act 2=69
CCOC(=O)c1sc(=NC(=O)c2ccc(C)c(C)c2)n(C)c1C	99	-31	4	129	1	127	nt	nt	nt
Cc1noc(C)c1C(=O)Nc1sc(C)c(-c2ccccc2)c1C#N	98	2	4	-5	0.48	100	nt	nt	nt
O=C(Nc1ccccc1Cl)C1CCN(Cc2cnn(-c3ccccc3)c2-n2cccc2)CC1	104	5	3	nt	0.82	96	nt	nt	nt
COc1cccc(-c2nnc(-c3ccc(C)o3)o2)c1	56	-9	55*	164*	4.2*	120	32	-9	-67
COC(=O)c1cn[nH]c1NC(=S)Nc1ccc(C)cc1Cl	59	-76	50*	169*	1.5	170*	10	-24	-170	STAT1 activ conf=307*;NFkB act STAT1ct=127;STAT3 act 2=98
Cc1ccc(-c2cc3nc4c(c(=O)n3[nH]2)CCCC4)cc1	65	-81	44*	89	nt	174*	4	-31	-148	STAT1 activ conf=232*;NFkB act STAT1ct=114;STAT3 act 2=96
O=C(Nc1nc2c(s1)CCCC2)C1COc2ccccc2O1 (stereo not drawn)	43	20	73*	147*	1.9	82	34	-8	-104
Cc1ccc(C(=O)NCc2ccc3c(c2)OCO3)cc1S(=O)(=O)N1CCOCC1	93	9	11	12	1.1	92	nt	nt	nt
CNc1nc2cc([N+](=O)[O-])c([N+](=O)[O-])cc2nc1NC	39	20	72*	18	0.77	82	65*	28*	20*
CC(=O)c1sc(-c2cccc(Cl)c2)nc1C	94	-9	10	16	1.4	108	nt	nt	nt
SMILES	STAT3 activator	STAT1 inh	STAT3 inh-1	APP 5'UTR act	NF-kB expr up	STAT1 activator	STAT3 inh-2	NFkB inh STAT3ct	STAT1 inh STAT3c	others
O=C(Nc1nc2c(s1)CCCC2)c1cccs1	52	-50	58*	198*	5.7*	146*	14	-23	-125
Cc1cc(C)n2c(SCC(=O)Nc3ncc(C(F)(F)F)cc3Cl)nnc2n1	102	1	1	-2	1.6	99	nt	nt	nt
CCCOc1ccc(Cn2cnc3ccccc32)cc1	63	15	48*	-2	0.68	87	29	-1	7
Cc1nn(-c2ccc(Cl)nn2)c(=O)c2ccccc12	92	-31	15	21	1.5	125	nt	nt	nt
CCOC(=O)Cn1c(-c2ccccc2)nc2ccccc2c1=O	96	-32	13	20	1.2	129*	nt	nt	nt
O=C(Nc1nc2c(s1)CCCC2)c1ccc(Br)o1	62	-72	46*	163*	6.2*	165*	12	-30	-122	STAT1 activ conf=217*;NFkB act STAT1ct=122;STAT3 act 2=99

Screens deposited in PubChem BioAssay by several laboratories.
